Results of several laboratories.
Protocols differ between the studies behind these lines.
Read-out: microbial growth

| SMILES | organism | assay | system | conditions | MIC |
| --- | --- | --- | --- | --- | --- |
| CCCCCCC/C=C/C(=O)N1C(=O)/C(=C(/C)O)C(=O)C1CCCCN (centres unmarked) | Proteus vulgaris | – | ATCC33420 | – | > 200 µg/mL |
| CCCCCCCCCCCCS(=O)(=O)C[C@@H]1O[C@@H](O[C@@H]2[C@@H](O)[C@H](O[C@@H]3O[C@@H](CN)[C@H](O)[C@@H](O)[C@@H]3N)[C@@H](N)C[C@H]2N)[C@@H](O)[C@H](N)[C@H]1O | Listeria monocytogenes | – | ATCC19115 | – | 4 to 8 µg/mL |
| CCCCCCC/C=C/C(=O)N1C(=O)/C(=C(\O)c2ccc(OCOCCOC)cc2)C(=O)C1CC(C)C (centres unmarked) | Proteus vulgaris | – | ATCC33420 | – | > 200 µg/mL |
| CC(C)Oc1c(NC(=O)c2ccc(NC(=O)c3ccc(NC(=O)[C@H](CC(N)=O)NC(=O)c4ccc(NC(=O)c5ccc(C#N)s5)cc4)cc3)c(OC(C)C)c2O)ccc(C(=O)O)c1O | Proteus vulgaris | – | DSM2140 | – | 1 µg/mL |
| CCCCCCC/C=C/C(=O)N1C(=O)/C(=C(\O)c2ccccc2)C(=O)C1CC(C)C (centres unmarked) | Proteus vulgaris | – | ATCC33420 | – | > 200 µg/mL |
| CC(C)Oc1c(NC(=O)c2ccc(NC(=O)c3ccc(NC(=O)[C@H](CC(N)=O)NC(=O)c4ccc(NC(=O)c5ccc(C#N)cn5)cc4)cc3)c(OC(C)C)c2O)ccc(C(=O)O)c1O | Proteus vulgaris | – | DSM2140 | – | 1 µg/mL |
| CCCCCCC/C=C/C(=O)N1C(=O)/C(=C(\O)CCCC)C(=O)C1CC(C)C (centres unmarked) | Proteus vulgaris | – | ATCC33420 | – | > 200 µg/mL |
| C[C@@H]1[C@H](O)[C@@H](C)/C=C/C=C/C=C/C=C/C=C/C=C/C=C/[C@H](O[C@@H]2O[C@H](C)[C@@H](O)[C@H](N)[C@@H]2O)C[C@@H]2O[C@](O)(C[C@@H](O)C[C@@H](O)[C@H](O)CC[C@@H](O)C[C@@H](O)CC(=O)O[C@H]1C)C[C@H](O)[C@H]2C(=O)O | Cryptococcus neoformans | – | ATCC90113 | – | 0.68 µM |
| CCCCCCC/C=C/C(=O)N1C(=O)/C(=C(\O)C2CCNCC2)C(=O)C1CC(C)C (centres unmarked) | Proteus vulgaris | – | ATCC33420 | – | 200 µg/mL |
| CNC(=O)c1cc(Oc2ccc(NC(=O)Nc3ccc(Cl)c(C(F)(F)F)c3)cc2)ccn1 | Listeria monocytogenes | – | – | – | 3 µM |
| CCCCCCCCN1CCN(CC(O)(Cn2cncn2)c2ccc(F)cc2F)CC1 (centres unmarked) | Nakaseomyces glabratus | broth dilution | ATCC2001 | 48 h | 15.6 µg/mL |
| OC(Cn1cncn1)(Cn1cncn1)c1ccc(F)cc1F | Cryptococcus neoformans | broth dilution | ATCC208821 | 24 h | 8 µg/mL |
| C/C(=C\c1ccc(C#N)cc1)C(=O)Nc1ccc(C(=O)N[C@@H](CC(N)=O)C(=O)Nc2ccc(C(=O)Nc3ccc(C(=O)Nc4ccc(C(=O)O)cc4)c(O)c3OC(C)C)cc2)cc1 | Proteus vulgaris | – | DSM2140 | – | ≤ 0.03 µg/mL |
| O=C(CCc1ccc(O)c(O)c1)NCCCCCCCC[P+](c1ccccc1)(c1ccccc1)c1ccccc1.[Br-] | Cryptococcus neoformans | broth dilution | ATCC208821 | 24 h | > 32 µg/mL |
| C/C(=C\c1ccc(O)cc1)C(=O)Nc1ccc(C(=O)N[C@@H](CC(N)=O)C(=O)Nc2ccc(C(=O)Nc3ccc(C(=O)Nc4ccc(C(=O)O)cc4)c(O)c3OC(C)C)cc2)cc1 | Proteus vulgaris | – | DSM2140 | – | 0.125 µg/mL |
| O=C(CCCCCC[P+](c1ccccc1)(c1ccccc1)c1ccccc1)Nc1ccc(O)c(O)c1.[Br-] | Cryptococcus neoformans | broth dilution | ATCC208821 | 24 h | > 32 µg/mL |
| CO[C@@H](C(N)=O)[C@H](NC(=O)c1ccc(NC(=O)c2ccc(C#N)cc2)cc1)C(=O)Nc1ccc(C(=O)Nc2ccc(C(=O)Nc3ccc(C(=O)O)cc3)c(O)c2OC(C)C)cc1 | Proteus vulgaris | – | DSM2140 | – | 0.125 µg/mL |
| CCCCCCC/C=C/C(=O)N1C(=O)/C(=C(/C)O)C(=O)C1Cc1ccc(O)cc1 (centres unmarked) | Proteus vulgaris | – | ATCC33420 | – | > 200 µg/mL |
| O=C(Cc1cc(O)c(O)c(O)c1)NCCCCCCCC[P+](c1ccccc1)(c1ccccc1)c1ccccc1.[Br-] | Cryptococcus neoformans | broth dilution | ATCC208821 | 24 h | > 32 µg/mL |
| CCCCCCCCCCCCCCSC[C@@H]1O[C@@H](O[C@@H]2[C@@H](O)[C@H](O[C@@H]3O[C@@H](CN)[C@H](O)[C@@H](O)[C@@H]3N)[C@@H](N)C[C@H]2N)[C@@H](O)[C@H](N)[C@H]1O | Listeria monocytogenes | – | ATCC19115 | – | 0.5 to 1 µg/mL |
